# Measurements: ChEMBL document CHEMBL1130197, “Preparation, characterization, DNA binding, and in vitro cytotoxicity of the enantiomers of the platinum(II) complexes N-methyl-, N-ethyl- and N,N-dimethyl-(R)- and -(S)-3-aminohexahydroazepinedichloroplatinum(II)” (1997)
# Experiments:
# Format in all cases: functional
# PC-9 = test: Concentration to inhibit growth of PC9 cell lines; details: Homo sapiens
# Procedure, shortened: (§1)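 Human tumor lines grown as monolayers in RPMI 1640 with 10% FCS plus penicillin/streptomycin, at 37 °C under 7.5% CO₂, 5% O₂, 85% N₂. Cells were seeded at 5000 per well and left 24 h, then exposed for 96 h at 37 °C to complexes (saline-dissolved, final 0–200 μM). Viability was read by MTT (570 nm) or SRB (570 nm) against untreated controls, with 4 or 6 replicates. IC50 was taken from dose–response curves.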
# [1] = Concentration to inhibit growth of PC9-cisR cell lines; details: Homo sapiens; PC-9; procedure, shortened: as §1
# BL13/0 = test: Concentration to inhibit growth of BL13/0 cell lines; details: Homo sapiens; procedure, shortened: as §1
# DU-145 = test: Concentration to inhibit growth of DU145 cell lines; details: Homo sapiens; procedure, shortened: as §1
Mean IC50 (PC-9) [µM],Mean IC50 (DU-145) [µM],Substance,Mean IC50 [1] [µM],Mean IC50 (BL13/0) [µM]
11.8,11.5,"8,8-Platinumdichloro-7,7-dimethyl-(6S)-1,7-diazoniabicyclo[4.2.1]nonane",28.7,10.2
13.7,10.1,"8,8-Platinumdichloro-7-methyl-(6S)-1,7-diazoniabicyclo[4.2.1]nonane",38.3,11.7
1.4,1.8,CISPLATIN,11.7,1.9

# Second part, the substance before the results:
Substance,Mean IC50 (PC-9) [µM],Mean IC50 (DU-145) [µM],Mean IC50 [1] [µM],Mean IC50 (BL13/0) [µM]
"8,8-Platinum dichloro-7-ethyl-(6S)-1,7-diazoniabicyclo[4.2.1]nonane",31,21.3,79.7,19
"8,8-Platinumdichloro-7,7-dimethyl-(6R)-1,7-diazoniabicyclo[4.2.1]nonane",13.5,7.3,29.3,7.7
"8,8-Platinumdichloro-7-ethyl-(6R)-1,7-diazoniabicyclo[4.2.1]nonane",20,9.5,44,7.4
"8,8-platinumdichloro-(6R)-1,7-diazoniabicyclo[4.2.1]nonane",5.9,2.9,16,1.3
